{"source": "ChEMBL document CHEMBL1152782", "about": "“Rational modification of a candidate cancer drug for use against Chagas disease” (J Med Chem, 2009)", "key": {"[1]": {"system": "Trypanosoma cruzi", "experiment": "Antitrypanosomal activity against Trypanosoma cruzi Tulahuen amastigotes expressing beta-galactosidase in mouse 3T3 fibroblast after 7 days by […]", "type": "functional, organism-based", "settings": "168 h"}, "[2]": {"experiment": "Inhibition of rat recombinant protein farnesyltransferase expressed in Sf9 cells by [3H]-scintillation proximity assay"}, "[3]": {"experiment": "Ratio of IC50 for rat recombinant protein farnesyltransferase to EC50 for Trypanosoma cruzi Tulahuen expressing beta-galactosidase"}, "[4]": {"biological_target": "Sterol 14-alpha demethylase (Trypanosoma cruzi (strain CL Brener)) (UniProt Q7Z1V1)", "sequence (Q7Z1V1 whole entry, looked up)": "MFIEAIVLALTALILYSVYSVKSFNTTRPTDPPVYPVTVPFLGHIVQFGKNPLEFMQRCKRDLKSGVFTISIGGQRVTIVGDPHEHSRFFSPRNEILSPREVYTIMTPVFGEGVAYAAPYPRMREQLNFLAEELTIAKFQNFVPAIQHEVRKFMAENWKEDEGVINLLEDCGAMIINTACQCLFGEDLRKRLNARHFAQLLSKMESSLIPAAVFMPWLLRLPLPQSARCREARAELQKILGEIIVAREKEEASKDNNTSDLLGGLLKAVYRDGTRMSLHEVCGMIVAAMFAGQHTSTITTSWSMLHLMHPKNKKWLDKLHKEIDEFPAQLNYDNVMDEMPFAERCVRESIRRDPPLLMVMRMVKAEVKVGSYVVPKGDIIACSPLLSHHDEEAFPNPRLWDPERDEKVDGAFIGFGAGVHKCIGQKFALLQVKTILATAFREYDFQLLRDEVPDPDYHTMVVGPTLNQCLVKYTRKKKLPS", "experiment": "Inhibition of Trypanosoma cruzi recombinant sterol 14-alpha-demethylase assessed as drug/enzyme molar ratio required to produce 50 percent decrease in turnover number"}, "[5]": {"biological_target": "Cytochrome P450 3A4 (Homo sapiens, UniProt P08684)", "sequence (P08684 whole entry)": "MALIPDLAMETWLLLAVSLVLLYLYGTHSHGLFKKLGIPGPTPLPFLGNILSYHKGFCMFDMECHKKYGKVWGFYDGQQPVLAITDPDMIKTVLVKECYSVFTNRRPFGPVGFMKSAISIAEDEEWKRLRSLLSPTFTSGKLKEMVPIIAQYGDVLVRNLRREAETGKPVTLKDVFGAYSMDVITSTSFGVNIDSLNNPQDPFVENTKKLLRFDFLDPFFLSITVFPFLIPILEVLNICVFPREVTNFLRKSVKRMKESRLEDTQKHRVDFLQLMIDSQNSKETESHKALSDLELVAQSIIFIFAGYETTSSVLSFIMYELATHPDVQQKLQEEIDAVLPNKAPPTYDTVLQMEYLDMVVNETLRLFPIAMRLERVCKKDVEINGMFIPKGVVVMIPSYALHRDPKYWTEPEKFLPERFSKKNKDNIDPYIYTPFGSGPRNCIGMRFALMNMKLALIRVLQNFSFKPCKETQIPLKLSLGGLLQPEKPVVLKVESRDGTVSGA", "experiment": "Inhibition of human recombinant CYP3A4", "type": "ADME"}, "[6]": {"biological_target": "T1, Lanosterol 14-alpha demethylase (Homo sapiens, UniProt Q16850)", "T1 sequence (Q16850 whole entry)": "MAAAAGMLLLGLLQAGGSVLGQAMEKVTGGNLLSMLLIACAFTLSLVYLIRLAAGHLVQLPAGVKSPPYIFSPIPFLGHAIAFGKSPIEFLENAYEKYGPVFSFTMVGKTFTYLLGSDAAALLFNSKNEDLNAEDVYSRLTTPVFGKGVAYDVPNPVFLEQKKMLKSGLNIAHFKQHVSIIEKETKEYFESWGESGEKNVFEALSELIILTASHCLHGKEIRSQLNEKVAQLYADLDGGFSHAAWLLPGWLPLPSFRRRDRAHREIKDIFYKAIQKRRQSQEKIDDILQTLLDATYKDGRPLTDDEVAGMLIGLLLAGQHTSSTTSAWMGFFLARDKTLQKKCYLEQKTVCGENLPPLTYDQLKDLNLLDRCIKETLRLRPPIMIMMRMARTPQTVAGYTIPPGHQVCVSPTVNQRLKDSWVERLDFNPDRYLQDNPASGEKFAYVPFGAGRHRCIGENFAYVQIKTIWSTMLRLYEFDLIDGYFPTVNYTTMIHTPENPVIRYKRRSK", "experiment": "Inhibition of human sterol 14-alpha-demethylase assessed as drug/enzyme molar ratio required to produce 50 percent decrease in turnover number"}, "[7]": {"system": "Trypanosoma cruzi", "experiment": "Antitrypanosomal activity against Trypanosoma cruzi Tulahuen trypomastigotes infected in BALB/c mouse assessed as suppression of parasitemia in blood culture at 100 mg/kg, po twice a day after 7 days of infection for 8 to 13 days and 50 mg/kg, po for 14 to 27 days measured after 100 days by microscopy", "type": "functional, organism-based", "summary_of_the_method": "(§1)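 Female BALB/c mice (7–8 weeks) infected subcutaneously with 5×10^3 Tulahuen trypomastigotes; oral gavage from day 8, groups of 5–6, for 20 days. Benznidazole 100 mg/kg once daily days 8–27; test agents 100 mg/kg twice daily days 8–13 then 50 mg/kg twice daily days 14–27; vehicle 20% hydroxypropyl beta-cyclodextrin twice daily. Parasitemia counted in 5 μL tail blood over 50 high-powered fields.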"}, "[8]": {"system": "Trypanosoma cruzi", "experiment": "Antitrypanosomal activity against Trypanosoma cruzi Tulahuen trypomastigotes infected in BALB/c mouse assessed as suppression of parasitemia at 100 mg/kg, po after 7 days of infection for 8 to 27 days measured weekly for 8 weeks by microscopy", "type": "functional, organism-based", "parameters": "dose 100 mg/kg", "summary_of_the_method": "as §1"}, "[9]": {"experiment": "Elimination half life in BALB/c mouse at 50 mg/kg, po", "type": "ADME, organism-based", "parameters": "dose 50 mg/kg, route oral", "settings": "in vivo, read-out: beta t1/2 (converted)", "summary_of_the_method": "(§2)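 Single oral gavage dose of 50 mg/kg, suspended at 10 mg/ml in 20% (w/v) hydroxypropyl beta-cyclodextrin, to uninfected female BALB/c mice (7–8 weeks, ~20 g); timed tail blood, plasma extracted with acetonitrile using an internal standard, quantified by reversed-phase LC-MS (electrospray ion trap); three mice averaged.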"}, "[10]": {"experiment": "Cmax in BALB/c mouse at 50 mg/kg, po", "type": "ADME, organism-based", "parameters": "dose 50 mg/kg, route oral", "settings": "in vivo", "summary_of_the_method": "as §2"}, "[11]": {"system": "Mus musculus", "experiment": "Toxicity in BALB/c mouse at 50 mg/kg, po administered twice a day", "type": "organism-based", "parameters": "dose 50 mg/kg, route oral", "settings": "in vivo", "summary_of_the_method": "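Infected female BALB/c mice given oral gavage in 20% hydroxypropyl beta-cyclodextrin, 100 mg/kg twice daily days 8–13 then 50 mg/kg twice daily days 14–27; monitored for weight loss and adverse effects.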"}, "[12]": {"system": "Trypanosoma cruzi", "experiment": "Antitrypanosomal activity against Trypanosoma cruzi Tulahuen trypomastigotes infected in BALB/c mouse assessed as suppression of parasitemia at 100 mg/kg, po twice a day after 7 days of infection for 8 to 13 days and 50 mg/kg, po for 14 to 27 days measured weekly for 8 weeks by microscopy", "type": "functional, organism-based", "summary_of_the_method": "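Female BALB/c mice, 7–8 weeks old, infected s.c. with 5×10^3 Tulahuen trypomastigotes; parasitemic by day 7. From day 8, groups of 5–6 were gavaged 100 mg/kg twice daily (days 8–13), then 50 mg/kg twice daily (days 14–27), in 20% w/v hydroxypropyl-β-cyclodextrin. Parasitemia read in 5 μL tail blood over 50 high-power fields. Day-103 cardiac blood cultured at 28 °C, checked weekly for 8 weeks.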"}, "[13]": {"experiment": "Terminal half life in po dosed human administered twice a day", "type": "ADME, organism-based", "settings": "in vivo, read-out: beta t1/2 (converted)"}}, "note": "Active and inactive are the calls of the source. The calls are words filed in the database; no cut-off is given here.", "data": [{"compound": "Cn1cncc1[C@@](N)(c1ccc2ccccc2c1)c1ccc2c(c1)c(-c1cccc(Cl)c1)cc(=O)n2C", "values": [{"measurement": "EC50", "setting": "[1]", "result": 45, "unit": "nM"}, {"measurement": "IC50", "setting": "[2]", "result": 17, "unit": "nM"}, {"measurement": "Ratio IC50/EC50", "setting": "[3]", "result": 0.4}]}, {"compound": "Cn1cncc1[C@@](N)(c1ccc(Cl)cc1)c1ccc2c(c1)c(-c1ccccc1)cc(=O)n2C", "values": [{"measurement": "EC50", "setting": "[1]", "result": 12, "unit": "nM"}, {"measurement": "IC50", "setting": "[2]", "result": 4, "unit": "nM"}, {"measurement": "Ratio IC50/EC50", "setting": "[3]", "result": 0.3}]}, {"compound": "Cc1c(Cl)cccc1-c1cc(=O)n(C)c2ccc([C@](N)(c3ccc(Cl)cc3)c3cncn3C)cc12", "note": "(racemic)", "values": [{"measurement": "Activity", "setting": "[4]", "result": 0.65}, {"measurement": "IC50", "setting": "[5]", "result": 1300, "unit": "nM"}, {"measurement": "EC50", "setting": "[1]", "result": 21, "unit": "nM"}, {"measurement": "Activity", "setting": "[6]", "result": "> 100"}, {"measurement": "IC50", "setting": "[2]", "result": 294, "unit": "nM"}, {"measurement": "Ratio IC50/EC50", "setting": "[3]", "result": 14}]}, {"compound": "Cc1ccccc1-c1cc(=O)n(C)c2ccc([C@](N)(c3ccc(Cl)cc3)c3cncn3C)cc12", "note": "(racemic)", "values": [{"measurement": "IC50", "setting": "[5]", "result": 1350, "unit": "nM"}, {"measurement": "EC50", "setting": "[1]", "result": 23, "unit": "nM"}, {"measurement": "IC50", "setting": "[2]", "result": 300, "unit": "nM"}, {"measurement": "Ratio IC50/EC50", "setting": "[3]", "result": 13}]}, {"compound": "Cn1cncc1[C@@](N)(c1ccc(Cl)cc1)c1ccc2c(c1)c(-c1cccc3ccccc13)cc(=O)n2C", "note": "(racemic)", "values": [{"measurement": "Activity", "setting": "[4]", "result": 0.85}, {"measurement": "EC50", "setting": "[1]", "result": 22, "unit": "nM"}, {"measurement": "Activity", "setting": "[6]", "result": "> 100"}, {"measurement": "IC50", "setting": "[2]", "result": 485, "unit": "nM"}]}, {"compound": "CO[C@](c1ccc(Cl)cc1)(c1ccc2c(c1)c(-c1cccc(Cl)c1C)cc(=O)n2C)c1cncn1C", "note": "(racemic)", "values": [{"measurement": "Activity", "setting": "[4]", "result": 0.62}, {"measurement": "IC50", "setting": "[5]", "result": 870, "unit": "nM"}, {"measurement": "Activity", "setting": "[7]", "result": "Active"}, {"measurement": "Activity", "setting": "[8]", "result": "Active"}, {"measurement": "half-life", "setting": "[9]", "result": 4, "unit": "h"}, {"measurement": "EC50", "setting": "[1]", "result": 0.6, "unit": "nM"}, {"measurement": "Activity", "setting": "[6]", "result": 48}, {"measurement": "Cmax", "setting": "[10]", "result": 5, "unit": "µM"}, {"measurement": "Activity", "setting": "[11]", "result": "Non-toxic"}, {"measurement": "IC50", "setting": "[2]", "result": "> 5000", "unit": "nM"}, {"measurement": "Activity", "setting": "[12]", "result": "Active"}, {"measurement": "Ratio IC50/EC50", "setting": "[3]", "result": "> 8300"}]}, {"compound": "Cc1cc([C@@](N)(c2ccc3c(c2)c(-c2cccc(Cl)c2)cc(=O)n3C)c2cncn2C)ccc1Cl", "note": "(racemic)", "values": [{"measurement": "EC50", "setting": "[1]", "result": 23, "unit": "nM"}, {"measurement": "IC50", "setting": "[2]", "result": 13, "unit": "nM"}, {"measurement": "Ratio IC50/EC50", "setting": "[3]", "result": 0.6}]}, {"compound": "Cn1cncc1[C@](N)(c1ccc(Cl)cc1)c1ccc2c(c1)c(-c1cccc(Cl)c1)cc(=O)n2C", "note": "[(S)-TIPIFARNIB]", "values": [{"measurement": "Activity", "setting": "[4]", "result": 0.74}, {"measurement": "Activity", "setting": "[6]", "result": "> 100"}]}, {"compound": "CC(=O)N1CCN(c2ccc(OCC3COC(Cn4ccnc4)(c4ccc(Cl)cc4Cl)O3)cc2)CC1", "note": "(configuration not stated) [KETOCONAZOLE]", "values": [{"measurement": "Activity", "setting": "[4]", "result": 0.75}, {"measurement": "EC50", "setting": "[1]", "result": 0.3, "unit": "nM"}, {"measurement": "Activity", "setting": "[6]", "result": 2.3}]}, {"compound": "CC[C@@H]([C@H](C)O)n1ncn(-c2ccc(N3CCN(c4ccc(OC[C@@H]5CO[C@@](Cn6cncn6)(c6ccc(F)cc6F)C5)cc4)CC3)cc2)c1=O", "note": "[POSACONAZOLE]", "values": [{"measurement": "EC50", "setting": "[1]", "result": 0.3, "unit": "nM"}]}, {"compound": "Cn1cncc1[C@@](N)(c1ccc(Cl)cc1)c1ccc2c(c1)c(-c1cccc(Cl)c1)cc(=O)n2C", "note": "[TIPIFARNIB]", "values": [{"measurement": "Activity", "setting": "[4]", "result": 0.48}, {"measurement": "EC50", "setting": "[1]", "result": 4, "unit": "nM"}, {"measurement": "half-life", "setting": "[13]", "result": 16, "unit": "h"}, {"measurement": "Activity", "setting": "[6]", "result": "> 100"}, {"measurement": "IC50", "setting": "[2]", "result": 0.7, "unit": "nM"}, {"measurement": "Activity", "setting": "[12]", "result": "inactive"}]}]}
